# Laboratory results reported in article PMC8716398 (Biochemical and Biophysical Research Communications, 2021).
# Like-named read-outs stand apart in the source and are kept apart here.
# Key:
# 3CLpro [1] = target: T1, 3CLpro (Severe acute respiratory syndrome coronavirus 2, UniProt P0DTD1); type: biochemical, SARS-CoV-2
# 3CLpro [2] = target: T1, 3CLpro; experiment: Surface plasmon resonance; type: binding, SARS-CoV-2; settings: SPR, heterogeneous ligand model
# 3CLpro [3] = target: T1, 3CLpro; experiment: Isothermal titration calorimetry; parameters: species or system SARS-CoV-2; settings: KD of the secondary binding, ITC, two sets of independent sites model, 25 °C
# How it was run: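 ITC was run at 25 °C in 10 mM HEPES pH 7.4 containing 2% DMSO. Test compound (2 mM, syringe) was injected stepwise into 40 μM 3CLpro in the cell, with 120 s between injections. A matching titration into buffer alone was subtracted. Integrated peak areas were fitted with a two-sets-of-independent-sites model.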
# Papain = target: T2, Papain (Carica papaya, UniProt P00784); experiment: Enzyme activity assay, hydrolytic activity of Papain; type: biochemical
# T2 sequence (P00784 134-345): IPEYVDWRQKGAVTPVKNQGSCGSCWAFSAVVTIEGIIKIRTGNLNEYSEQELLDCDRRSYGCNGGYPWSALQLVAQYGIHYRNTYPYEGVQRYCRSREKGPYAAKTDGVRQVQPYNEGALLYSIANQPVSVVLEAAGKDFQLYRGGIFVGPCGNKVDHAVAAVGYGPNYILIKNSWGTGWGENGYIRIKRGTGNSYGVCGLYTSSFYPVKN
# 3CLpro of SARS-CoV-2 [4] = target: T3, 3CLpro of SARS-CoV-2 (Severe acute respiratory syndrome coronavirus 2, UniProt P0DTD1); experiment: Enzyme activity assay, hydrolytic activity of 3CLpro; type: biochemical
# Proteinase K = Proteinase K (Parengyodontium album, UniProt P06873); experiment: Enzyme activity assay, hydrolytic activity of Proteinase K; type: biochemical
# 3CLpro of SARS-CoV-2 [5] = target: T3, 3CLpro of SARS-CoV-2; experiment: Analysis of inhibition type; type: biochemical
# 3CLpro [6] = target: T1, 3CLpro; experiment: biochemical; type: binding, SARS-CoV-2
# [7] = HTS of ∼6000 compounds at 16.7 μM
# Sequence of Proteinase K (P06873 106-384): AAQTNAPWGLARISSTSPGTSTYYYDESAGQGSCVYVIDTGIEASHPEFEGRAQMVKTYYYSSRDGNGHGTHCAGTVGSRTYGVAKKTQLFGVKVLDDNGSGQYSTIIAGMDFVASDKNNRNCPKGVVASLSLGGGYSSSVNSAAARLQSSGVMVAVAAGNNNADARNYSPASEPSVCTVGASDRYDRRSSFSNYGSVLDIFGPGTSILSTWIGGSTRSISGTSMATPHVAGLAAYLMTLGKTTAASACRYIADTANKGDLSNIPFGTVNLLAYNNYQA
structure (smiles),measurement,setting,value
CCN(CC)C(=S)SSC(=S)N(CC)CC [Disulfiram],HTS outcome (potential 3CLpro inhibitor),3CLpro [1]; [7],screened out
O=c1c2ccccc2[se]n1-c1ccccc1 [Ebselen],HTS outcome (potential 3CLpro inhibitor),3CLpro [1],screened out
O=C(O)c1ccccc1-c1c2cc(Br)c(=O)cc-2oc2[c]([Hg+])c(O)c(Br)cc12 [Merbromin],ka1,3CLpro [2]; first set,694.6 ± 2.61 M⁻¹ s⁻¹
same,kd1,3CLpro [2]; first set,1.25 ± 0.01 × 10^−3 s^−1
same,ka2,3CLpro [2]; second set,646.7 ± 3.98 M⁻¹ s⁻¹
same,kd2,3CLpro [2]; second set,16.25 ± 0.08 × 10^−3 s^−1
same,Kd,3CLpro [3],67.8 µM
same,IC50,Papain,8.03 µM
same,IC50,3CLpro of SARS-CoV-2 [4],2.7 ± 0.17 µM
same,IC50,Proteinase K,> 70 µM
same,Ki,3CLpro of SARS-CoV-2 [5],3.93 ± 1.41 µM
same,mixed constant (Alpha),"3CLpro of SARS-CoV-2 [5]; mixed model inhibition, global fit Eqn. (4)",3.77 ± 3.96
same,Kd,3CLpro [6],11.8 ± 0.98 µM
CCC(C)SSc1ncc[nH]1 (centres unmarked) [PX-12],HTS outcome (potential 3CLpro inhibitor),3CLpro [1],screened out
CC(C)=CC[C@@H](O)C1=CC(=O)c2c(O)ccc(O)c2C1=O [Shikonin],HTS outcome (potential 3CLpro inhibitor),3CLpro [1]; [7],screened out
Cn1sc(=O)n(Cc2ccccc2)c1=O [TDZD-8],HTS outcome (potential 3CLpro inhibitor),3CLpro [1]; [7],screened out
O=c1sn(-c2cccc3ccccc23)c(=O)n1Cc1ccccc1 [Tideglusib],HTS outcome (potential 3CLpro inhibitor),3CLpro [1]; [7],screened out
